ChEMBL document CHEMBL3352043, “Discovery of small-molecule inhibitors selectively targeting the DNA-binding domain of the human androgen receptor” (J Med Chem, 2014)
The source made the active and inactive calls. The rule behind the calls is not given here.

Legend:
[1] = system: LNCaP; experiment: Growth inhibition of AR-dependent human LNCAP cells after 3 days by MTS assay; format: functional, cell-based
In short: (§1)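 LNCaP and MR49F cells were seeded at 3000 cells/well in RPMI 1640 with 5% charcoal-stripped serum. They were treated with 0.1 nM R1881 plus compound (0−25 μM) for 4 days; the figure legend gives 3 days. Readout was MTS tetrazolium absorbance. Growth was normalized as (sample − vehicle)/(0.1 nM R1881 − vehicle) × 100.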

[2] = Stability of the compound in RPMI plus 5% charcoal stripped serum media after 1 hr by MS analysis; format: physicochemical
[3] = system: MR49F; experiment: Growth inhibition of enzalutamide-resistant human MR49F cells after 3 days by MTS assay; format: functional, cell-based; in short: as §1
[4] = Growth inhibition of AR-negative human PC3 cells after 3 days by MTS assay; format: cell-based; conditions: pc-3, 72 h

Structure (SMILES): Brc1ncn(-c2csc(N3CCOCC3)n2)c1Br
- growth inhibition (GI) [1]: Dose-dependent effect
- Stability [2]: Stable
- growth inhibition (GI) [3]: Active
- Activity [4]: Non-toxic
